The values that follow come from the array DNA melting data of Ke et al. (doi:10.1101/2024.01.08.574731).

Data set [1] in a line: folding enthalpy; higher = less favourable; fluorescence melt of hairpins on a sequencing array, two-state fit. The conditions noted are these: sodium 0.088 M. The essentials: (§1)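 On a sequenced MiSeq flow cell, library hairpins with annealed Cy3 and quencher oligos were imaged for Cy3 fluorescence in 2.5 °C steps up to 60 °C, in 50 mM Na-HEPES pH 8.0, 25 mM NaCl. Normalisation used pre-quench Cy3 and control constructs. Bootstrapped two-state fits gave melting temperature and folding enthalpy, combined by inverse variance across four replicates and with fitted temperatures raised by 9.35 °C to match UV melts.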

Data set [2] in a line: melting temperature; fluorescence melt of hairpins on a sequencing array, two-state fit, raised by 9.35 °C to match UV melts. The conditions noted are these: sodium 0.088 M. A digest of the protocol: as §1

For the sequence GATCTGATGGCAGATC ((((((....)))))), in data set [1], the folding enthalpy was -36.5 kcal/mol. Further, the Tm in data set [2] worked out at 47.7 °C.
The corresponding values for GATCTGCAATCAGATC ((((((....)))))) are -36.7 kcal/mol and 47.2 °C.
For GATCTGCACCCAGATC ((((((....)))))), in that order: -33.4 kcal/mol and 47.8 °C.
As to GATCTGCACTCAGATC ((((((....)))))), the folding enthalpy in data set [1] is -34.1 kcal/mol. For the same sequence, the Tm in data set [2] turned out to be 48.9 °C.
On to GATCTGCAGCCAGATC ((((((....)))))), for which, in data set [1], the folding enthalpy is -32.6 kcal/mol. Further, in data set [2], the Tm was found to be 48.9 °C.
For GATCTGCCAGCAGATC ((((((....)))))), in that order: -38.6 kcal/mol and 57.7 °C.
The corresponding values for GATCTGCCGCCAGATC ((((((....)))))) are -31.9 kcal/mol and 51.4 °C.
For GATCTGCCGTCAGATC ((((((....)))))), in that order: -37.8 kcal/mol and 50.2 °C.
As to GATCTGCGAAAGCACATC (((.(((....))).))), the folding enthalpy in data set [1] was -13.5 kcal/mol. In addition, in data set [2], the Tm is 30.4 °C.
As to GATCTGCGACAGATC ((((((...)))))), the folding enthalpy in data set [1] was -26.2 kcal/mol. Further, in data set [2], the Tm turned out to be 47.3 °C.
With GATCTGCGGACAGATC ((((((....)))))), the folding enthalpy in data set [1] is -28.2 kcal/mol. Also, in data set [2], the Tm came out at 50.4 °C.
For GATCTGCGTACAGATC ((((((....)))))), in that order: -36.4 kcal/mol and 53.9 °C.
For GATCTGCGTGCAGATC ((((((....)))))), in that order: -34.5 kcal/mol and 66.7 °C.
For the sequence GATCTGCTCCAGATC ((((((...)))))), in data set [1], the folding enthalpy is -31.1 kcal/mol. Moreover, in data set [2], the Tm is 50.4 °C.
The corresponding values for GATCTGGATCAGATC ((((((...)))))) are -29.6 kcal/mol and 47.9 °C.
As for GATCTGGATCCAGATC ((((((....)))))), the folding enthalpy in data set [1] was -55.9 kcal/mol. Besides, the Tm in data set [2] came out at 54.1 °C.
The corresponding values for GATCTGGGGGCAGATC ((((((....)))))) are -41 kcal/mol and 51 °C.
The corresponding values for GATCTGGGTCAGATC ((((((...)))))) are -35.9 kcal/mol and 48.6 °C.
As for GATCTGGGTGCAGATC ((((((....)))))), in data set [1], the folding enthalpy is -47.2 kcal/mol. In data set [2], the Tm worked out at 52.5 °C.
For GATCTGGTACAGATC ((((((...)))))), in data set [1], the folding enthalpy is -41.3 kcal/mol. Also, the Tm in data set [2] came to 60.8 °C.
For the sequence GATCTGGTACCAGATC ((((((....)))))), the folding enthalpy in data set [1] is -37.8 kcal/mol. The Tm in data set [2] amounted to 56 °C.
The corresponding values for GATCTGGTCTCAGATC ((((((....)))))) are -43 kcal/mol and 53 °C.
As for GATCTGGTGACAGATC ((((((....)))))), the folding enthalpy in data set [1] is -40.8 kcal/mol. Besides, the Tm in data set [2] was 56.4 °C.
For GATCTGGTTGCAGATC ((((((....)))))), in that order: -42.9 kcal/mol and 51.1 °C.
The corresponding values for GATCTGTAGCCAGATC ((((((....)))))) are -34.1 kcal/mol and 48.6 °C.
For GATCTGTATCAGATC ((((((...)))))), in that order: -34.4 kcal/mol and 48.2 °C.
Regarding GATCTGTATGCAGATC ((((((....)))))), the folding enthalpy in data set [1] was -38.8 kcal/mol. Moreover, the Tm in data set [2] turned out to be 54.9 °C.
The corresponding values for GATCTGTCCACAGATC ((((((....)))))) are -40.8 kcal/mol and 55.6 °C.
The corresponding values for GATCTGTCCCAGATC ((((((...)))))) are -33.6 kcal/mol and 49.5 °C.
GATCTGTCTGCAGATC ((((((....)))))): the folding enthalpy in data set [1] was -42.1 kcal/mol. The Tm in data set [2] amounted to 52.9 °C.
In the case of GATCTGTGCTCAGATC ((((((....)))))), the folding enthalpy in data set [1] was -39 kcal/mol. Moreover, in data set [2], the Tm amounted to 50.6 °C.
For GATCTGTGGCAGATC ((((((...)))))), in that order: -30.3 kcal/mol and 49.1 °C.
In the case of GATCTGTGGGCAGATC ((((((....)))))), the folding enthalpy in data set [1] was -49.7 kcal/mol. Moreover, the Tm in data set [2] is 54.3 °C.
In the case of GATCTGTGTGCAGATC ((((((....)))))), the folding enthalpy in data set [1] is -46.9 kcal/mol. Besides, the Tm in data set [2] came out at 56.4 °C.
For GATCTGTTGACAGATC ((((((....)))))), in that order: -43.8 kcal/mol and 53.1 °C.
GATCTGTTTGCAGATC ((((((....)))))): the folding enthalpy in data set [1] is -40.6 kcal/mol. For the same sequence, the Tm in data set [2] came to 54.8 °C.
For GATCTTAAAAAGATC ((((((...)))))), in that order: -27.5 kcal/mol and 42.7 °C.
With GATCTTAACCAAGATC ((((((....)))))), the folding enthalpy in data set [1] is -33.7 kcal/mol. Besides, in data set [2], the Tm is 42.9 °C.
